Article PMC7036014 (Molecular cell, 2019)
Changes are numbered by the printed parent chain.

How the values were obtained:
SIRT1 [1] = target: T1, SIRT1 (Homo sapiens, UniProt Q96EB6); test: 1,8-ANS displacement assay, SIRT1; assay type: binding; settings: for Ki, SIRT1: displacement of 1,8-ANS
T1 sequence (Q96EB6 1-747): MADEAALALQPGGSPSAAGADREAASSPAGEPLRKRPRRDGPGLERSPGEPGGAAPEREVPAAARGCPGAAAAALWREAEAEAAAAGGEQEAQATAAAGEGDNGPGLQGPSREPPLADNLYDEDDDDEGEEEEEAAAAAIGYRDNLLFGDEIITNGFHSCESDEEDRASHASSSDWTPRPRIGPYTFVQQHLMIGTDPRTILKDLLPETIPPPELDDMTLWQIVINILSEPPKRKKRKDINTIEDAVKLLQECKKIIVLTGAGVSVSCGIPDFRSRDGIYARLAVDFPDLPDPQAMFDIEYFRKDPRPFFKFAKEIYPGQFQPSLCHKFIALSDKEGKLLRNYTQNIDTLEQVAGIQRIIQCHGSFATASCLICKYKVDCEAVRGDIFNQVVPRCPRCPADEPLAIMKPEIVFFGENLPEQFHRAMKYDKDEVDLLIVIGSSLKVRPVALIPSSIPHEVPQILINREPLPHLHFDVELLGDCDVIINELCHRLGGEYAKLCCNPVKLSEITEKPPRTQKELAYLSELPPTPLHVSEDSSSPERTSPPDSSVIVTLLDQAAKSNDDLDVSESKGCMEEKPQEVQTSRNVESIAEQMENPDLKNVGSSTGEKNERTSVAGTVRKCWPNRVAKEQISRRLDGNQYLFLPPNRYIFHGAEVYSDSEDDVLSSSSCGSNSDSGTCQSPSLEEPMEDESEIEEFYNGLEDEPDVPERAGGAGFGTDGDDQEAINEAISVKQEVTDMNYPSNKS

SIRT1 [2] = target: T1, SIRT1; test: Circular dichroic analysis of SIRT1 secondary structure with ligand; settings: for shape of the CD spectrum of SIRT1: addition of ligand; for α-helical content of SIRT1: with ligand, 23% without ligand
[3] = target: T2, recombinant full-length murine PLIN5 (Mus musculus, UniProt Q8BVZ1); test: Intrinsic tryptophan fluorescence quenching binding assay, PLIN5; settings: for binding curve, PLIN5: tryptophan fluorescence
T2 sequence (Q8BVZ1 1-463): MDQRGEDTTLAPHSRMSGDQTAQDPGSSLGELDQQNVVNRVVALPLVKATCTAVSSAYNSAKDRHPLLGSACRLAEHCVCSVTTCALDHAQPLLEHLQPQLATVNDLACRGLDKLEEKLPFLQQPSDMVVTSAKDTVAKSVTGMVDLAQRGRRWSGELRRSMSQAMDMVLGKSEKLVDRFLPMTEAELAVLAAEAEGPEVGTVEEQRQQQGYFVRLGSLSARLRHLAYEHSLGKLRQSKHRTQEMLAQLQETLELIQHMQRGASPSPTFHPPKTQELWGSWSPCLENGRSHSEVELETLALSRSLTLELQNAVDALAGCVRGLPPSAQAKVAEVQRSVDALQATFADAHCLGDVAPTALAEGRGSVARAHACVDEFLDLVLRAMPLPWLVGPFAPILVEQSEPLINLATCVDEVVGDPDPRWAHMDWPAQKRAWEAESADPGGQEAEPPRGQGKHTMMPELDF
Outline: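 Protein at 150 nM in 10 mM NaH2PO4, pH 7.5, titrated with ethanolic fatty acid. Excitation 295 nm, emission scanned 300–400 nm. Signal corrected for buffer-plus-ligand background. ΔF (F0−F) plotted against ligand to give a saturation curve. Kd taken from linear regression of the double-reciprocal transform. PLIN5: untagged full-length murine recombinant protein, n=4.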

SIRT1 [4] = target: T1, SIRT1; test: HPLC-MS/MS SIRT1 deacetylation assay with acetylated peptide substrates; assay type: biochemical; settings: for activation of SIRT1 towards mutant p53 peptide (p53-W): 250 nM 18:1, 10 μM resveratrol, 1 μM SRT1720; for allosteric activation of SIRT1 towards wild-type p53 peptide: p53 peptide lacking hydrophobic residue at +1 or +6
Outline: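 Recombinant SIRT1 (1 μM, E. coli-expressed) incubated with acetylated peptide (0–250 μM) plus fatty acid in 25 mM Tris, pH 8.0, 50 mM NaCl, 1 mM DTT, 1 mM NAD+ for 60 min at 37°C. Deacetylation quantified by HPLC-MS/MS with positive-mode electrospray. Km, Vmax and kcat obtained from Lineweaver-Burk plots.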

SIRT1 [5] = target: T1, SIRT1; test: Intrinsic tryptophan fluorescence quenching binding assay, SIRT1; settings: for Kd, SIRT1: tryptophan quenching
PLIN5 = target: T3, PLIN5 (Mus musculus, UniProt Q8BVZ1); test: 1,8-ANS displacement assay, PLIN5; assay type: binding, murine
T3 sequence (Q8BVZ1 1-463): T2 sequence (Q8BVZ1 1-463)
Outline: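 Untagged recombinant PLIN5 (His-MBP tag removed by TEV protease) at 1 μM with 500 nM 1,8-ANS in 50 mM sodium phosphate, pH 7.5, 25°C. Competitor lipids added in increasing amounts, each mixed 60 s before reading fluorescence. I50 taken from the normalized displacement curve. Ki = I50/(1+[L]/KD), using the ANS KD from a Scatchard analysis of a protein titration.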

PLIN5-pM (S155E) = target: T4, PLIN5-pM (S155E) (Mus musculus, UniProt Q8BVZ1, S155E); test: Tryptophan fluorescence quenching binding assay, PLIN5-pM; parameters: species or system murine; settings: for increase in binding affinity of PLIN5-pM: PLIN5-pM vs comparator
T4 sequence (Q8BVZ1 1-463 S155E): T2 sequence (Q8BVZ1 1-463) with S155E

PGC-1α activity, MEFs = test: PGC-1α luciferase reporter assay in MEFs; assay type: cell-based, mouse; settings: for PGC-1α activity with cAMP, individual fatty acid loading: vs non-loaded or 18:0/16:0 loaded cells; for activation of PGC-1α in Sirt1 knockout cells rescued with GFP tagged human Sirt1: Sirt1 knockout MEFs + human Sirt1
PLIN5-pM = target: T5, PLIN5-pM (Mus musculus, UniProt Q8BVZ1, S155E); test: Circular dichroic analysis of PLIN5-pM with ligand; parameters: species or system murine; settings: addition of ligand
T5 sequence (Q8BVZ1 1-463 S155E): T2 sequence (Q8BVZ1 1-463) with S155E
Outline: (§1)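 Far-UV CD spectra of the PLIN5 phospho-mutants in 10 mM NaH2PO4, pH 7.5, with 10 mM NaCl, with and without ligand. Run at 25°C in a 1 mm path cuvette. Ligand incubated 2–5 min before each scan. Each spectrum is the average of ten scans, repeated in triplicate.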

[6] = system: PGC-1α activity, mouse L-cells; test: PGC-1α luciferase reporter assay in L-cells; assay type: cell-based; settings: Plin5 knockout L-cells
[7] = system: cellular cAMP levels, MEF cells; test: cAMP-Glo Assay in MEF cells; assay type: cell-based, mouse; settings: 6 hrs 500 μM 18:1, no Iso/IBMX
Outline: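 MEFs in DMEM/10% FBS given 2% fatty-acid-free BSA or 500 μM 18:1–BSA complex for 6 or 16 h. Then washed and switched to serum-free DMEM with DMSO or 20 μM isoproterenol/500 μM IBMX for 20 min. cAMP-Glo steps at room temperature: lysis 15 min, detection solution 20 min, Kinase-Glo 10 min. n=12–16.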

PLIN5-pD = target: T6, PLIN5-pD (Mus musculus, UniProt Q8BVZ1, S155A); test: Circular dichroic analysis of PLIN5-pD with ligand; parameters: species or system murine; settings: addition of ligand
T6 sequence (Q8BVZ1 1-463 S155A): T2 sequence (Q8BVZ1 1-463) with S155A
Outline: as §1

[8] = system: PGC-1α activity, primary hepatocytes; test: PGC-1α luciferase reporter assay in primary hepatocytes; assay type: cell-based, mouse; settings: hepatocytes preloaded with fatty acid
[9] = acetylated PGC-1α peptide substrate
[10] = acetylated FOXO3a peptide substrate
[11] = fixed amounts of PGC-1α, FOXO3a and H3 peptides, 150 or 600 nM 18:1

SMILES: CCCCCCCCCCCCCCCC(=O)O [16:0, palmitic acid]
- Ki, SIRT1 (SIRT1 [1]): not observed
- shape of the CD spectrum of SIRT1 (SIRT1 [2]): did not alter
- binding curve, PLIN5 [3]: Saturable binding curves
- stimulation of SIRT1 deacetylase activity (SIRT1 [4]; [9]): unable to stimulate
- Kd, SIRT1 (SIRT1 [5]): No fatty acid binding was observed

SMILES: CCCCCC/C=C\CCCCCCCC(=O)O [16:1, palmitoleic acid]
- Ki (SIRT1 [1]): 12500 ± 60 nM
- Ki (PLIN5): 9900 ± 70 nM
- Kd (PLIN5-pM (S155E)): 23 ± 3 nM
- increase in binding affinity of PLIN5-pM (PLIN5-pM (S155E)): 3.4 fold
- α-helical content of SIRT1 (SIRT1 [2]): 25.9%
- Kd [3]: 82 ± 12 nM
- binding curve, PLIN5 [3]: Saturable binding curves
- PGC-1α activity with cAMP, individual fatty acid loading (PGC-1α activity, MEFs): synergized with cAMP
- Km of SIRT1 towards the PGC-1α peptide (SIRT1 [4]; [9]): lowering
- SIRT1 catalytic efficiency (Kcat/Km) towards the PGC-1α peptide (SIRT1 [4]; [9]): increase
- Kd (SIRT1 [5]): 100 ± 3 nM

SMILES: CCCCCCCCCCCCCCCCCC(=O)O [18:0, stearic acid]
- Ki, SIRT1 (SIRT1 [1]): not observed
- Ki (PLIN5): 17700 ± 40 nM
- shape of the CD spectrum of SIRT1 (SIRT1 [2]): did not alter
- binding curve, PLIN5 [3]: Saturable binding curves
- stimulation of SIRT1 deacetylase activity (SIRT1 [4]; [9]): unable to stimulate
- Kd, SIRT1 (SIRT1 [5]): No fatty acid binding was observed

SMILES: CCCCCCCC/C=C\CCCCCCCC(=O)O [18:1, oleic acid]
- Ki (SIRT1 [1]): 5600 ± 120 nM
- Ki (PLIN5): 4000 ± 130 nM
- Kd (PLIN5-pM (S155E)): 36 ± 8 nM
- increase in binding affinity of PLIN5-pM (PLIN5-pM (S155E)): 2.4 fold
- shape of the CD spectrum of PLIN5-pM (PLIN5-pM): robustly altered
- α-helical content of SIRT1 (SIRT1 [2]): 28.6%
- Kd [3]: 89 ± 2 nM
- binding curve, PLIN5 [3]: Saturable binding curves
- basal PGC-1α activity, acute exposure (PGC-1α activity, MEFs; 6 hrs, 500 μM 18:1): increased
- requirement of PKA-stimulated lipolysis for activation of PGC-1α (PGC-1α activity, MEFs; PKA or ATGL inhibitors): required
- regulation of PGC-1α activity in MEFs lacking Sirt1 (PGC-1α activity, MEFs; Sirt1 knockout MEFs): SIRT1 was required
- activation of PGC-1α in Sirt1 knockout cells rescued with GFP tagged human Sirt1 (PGC-1α activity, MEFs): restored
- PGC-1α activity upon stimulation of β-adrenergic signaling (PGC-1α activity, MEFs; acute and overnight loading vs non-loaded cells, isoproterenol/IBMX): enhanced
- PGC-1α activity with cAMP, individual fatty acid loading (PGC-1α activity, MEFs): synergized with cAMP
- effect on Km and catalytic efficiency on co-addition with resveratrol (SIRT1 [4]; PGC-1α peptide, co-addition of 18:1 and resveratrol vs single compound): not additive
- Km of SIRT1 towards the FOXO3a peptide (SIRT1 [4]; [10]): reduced
- SIRT1 catalytic efficiency towards the FOXO3a peptide (SIRT1 [4]; [10]): increased
- Km of SIRT1 towards the PGC-1α peptide (SIRT1 [4]; [9]): lowering
- SIRT1 catalytic efficiency (Kcat/Km) towards the PGC-1α peptide (SIRT1 [4]; [9]): increase
- enzyme velocity (SIRT1 [4]; [9]): without a significant change
- deacetylase activity towards FOXO3a and PGC-1α peptides, competition assay (SIRT1 [4]; [11]): increased
- deacetylase activity towards H3, competition assay (SIRT1 [4]; [11]): decreased
- activation of SIRT1 towards mutant p53 peptide (p53-W) (SIRT1 [4]): activated
- allosteric activation of SIRT1 towards wild-type p53 peptide (SIRT1 [4]): did not respond
- regulation of PGC-1α activity in L-Cells lacking Plin5 [6]: PLIN5 was required
- Kd (SIRT1 [5]): 81 ± 9 nM
- cellular cAMP levels, acute exposure [7]: increased
- CD spectrum changes of PLIN5-pD (PLIN5-pD): more subtle changes
- PGC-1α activity response to cAMP and protein overexpression [8]: further enhanced

SMILES: CCCCC/C=C\C/C=C\C/C=C\C/C=C\CCCC(=O)O [20:4, arachidonic acid]
- binding curve, PLIN5 [3]: Saturable binding curves

SMILES: CN(C)C(=O)Nc1cccc(-c2ccc(N(C)C)cc2)c1 [ATGLstatin, reference compound]
- effects of β-adrenergic stimulation on PGC-1α activity in 18:1 loaded cells (PGC-1α activity, MEFs; 30 μM ATGL inhibitor): blocked

SMILES: O=C(Nc1ccccc1-c1cn2c(CN3CCNCC3)csc2n1)c1cnc2ccccc2n1 [SRT1720, reference compound]
- activation of SIRT1 towards mutant p53 peptide (p53-W) (SIRT1 [4]): activated
- allosteric activation of SIRT1 towards wild-type p53 peptide (SIRT1 [4]): did not respond

SMILES: Oc1ccc(/C=C/c2cc(O)cc(O)c2)cc1 [resveratrol, reference compound]
- activation of PGC-1α in Sirt1 knockout cells rescued with GFP tagged human Sirt1 (PGC-1α activity, MEFs): restored
- regulation of PGC-1α in Sirt1 knockout cells rescued with Sirt1-E230K mutant (PGC-1α activity, MEFs; Sirt1 knockout MEFs + human Sirt1 E230K): did not restore
- activation of SIRT1 towards mutant p53 peptide (p53-W) (SIRT1 [4]): activated
- allosteric activation of SIRT1 towards wild-type p53 peptide (SIRT1 [4]): did not respond
